Consider one molecule from ChEMBL document CHEMBL3351717, “Synthesis and anticancer activities of novel 1,2,4-triazolo[3,4-a]phthalazine derivatives” (Eur J Med Chem, 2014).

For test [1], the system named is EC9706. Kind of test: Induction of apoptosis in human EC9706 cells assessed as viable cells at 3.2 uM after 24 hrs by annexin V-FITC/propidium iodide staining-flow cytometry (reference value: 87.8%). The class given is functional. The conditions noted are these: EC9706, 24 h, read-out: Activity.
Test [2] is described as follows: Cell cycle arrest in human EC9706 cells assessed as accumulation at G2/M phase at 0.8 uM after 24 hrs by flow cytometry (Rvb =16.03 %). Format: functional, cell-based. The method in brief:
(§1)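 EC-9706 cells treated with compound at […] for 12 h or 24 h. Cells collected, centrifuged and fixed in ice-cold 70% ethanol. Then treated with buffer containing RNAse A and 0.1% Triton X-100, stained with propidium iodide, and phase distribution measured by flow cytometry.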
Background: Flow cytometry measures light scatter and fluorescence of single cells or particles in a stream.

Test [3] deals with EC9706. In words: Induction of apoptosis in human EC9706 cells assessed as viable cells at 3.2 uM after 12 hrs by annexin V-FITC/propidium iodide staining-flow cytometry (reference value: 88.7%). The class given is functional. The conditions noted are these: EC9706, 12 h, read-out: Activity.
Test [4] can be described thus: Cell cycle arrest in human EC9706 cells assessed as accumulation at G1 phase at 1.6 uM after 24 hrs by flow cytometry (Rvb =49.37 %). The class given is functional, cell-based. The essentials: as §1
In test [5] the test system is EC9706. In words: Induction of apoptosis in human EC9706 cells assessed as late apoptotic cells at 3.2 uM after 24 hrs by annexin V-FITC/propidium iodide staining-flow cytometry (Rvb =2.7%). The class given is functional.
The nature of test [6]: Cell cycle arrest in human EC9706 cells assessed as accumulation at G1 phase at 0.8 uM after 24 hrs by flow cytometry (Rvb =49.37 %). Format: functional, cell-based. The essentials: as §1
The test system of test [7] is EC9706. In words: Induction of apoptosis in human EC9706 cells assessed as necrotic cells at 0.8 uM after 12 hrs by annexin V-FITC/propidium iodide staining-flow cytometry (reference value: 0.5%). The class given is functional.
Test [8] concerns EC9706. In words: Induction of apoptosis in human EC9706 cells assessed as early apoptotic cells at 1.6 uM after 24 hrs by annexin V-FITC/propidium iodide staining-flow cytometry (reference value: 8.2%). Format: functional.
Test [9] relates to EC9706. Kind of test: Induction of apoptosis in human EC9706 cells assessed as viable cells at 0.8 uM after 24 hrs by annexin V-FITC/propidium iodide staining-flow cytometry (reference value: 87.8%). Format: functional. The conditions noted are these: EC9706, 24 h, read-out: Activity.
Test [10] is described as follows: Cell cycle arrest in human EC9706 cells assessed as accumulation at G1 phase at 3.2 uM after 24 hrs by flow cytometry (Rvb =49.37 %). The class given is functional, cell-based. The method in brief: as §1
Test [11] is described as follows: Cell cycle arrest in human EC9706 cells assessed as accumulation at G2/M phase at 3.2 uM after 24 hrs by flow cytometry (Rvb =16.03 %). The class given is functional, cell-based. The method in brief: as §1
Test [12] in a line: Cell cycle arrest in human EC9706 cells assessed as accumulation at G2/M phase at 0.8 uM after 12 hrs by flow cytometry (Rvb =12.49 %). The class given is functional, cell-based. The method in brief:
as §1

In test [13] the test system is EC9706. Kind of test: Induction of apoptosis in human EC9706 cells assessed as necrotic cells at 3.2 uM after 24 hrs by annexin V-FITC/propidium iodide staining-flow cytometry (reference value: 1.3%). Format: functional.
The nature of test [14]: Cell cycle arrest in human EC9706 cells assessed as accumulation at G1 phase at 3.2 uM after 12 hrs by flow cytometry (Rvb =58.43 %). The class given is functional, cell-based. The method in brief:
as §1

As to `O=C(CN1CCN(c2nn3c(-c4ccccc4)nnc3c3ccccc23)CC1)Nc1ccccc1F`, the figures for the viability at 3.2 µM with EC9706 [1] and with EC9706 [3] were 35.7% and 51.6%, respectively. Further, the Activity in test [2] was 24.2%; in test [4], 52.2%; with EC9706 [5] it was 16.6%; in test [6], 43%; with EC9706 [7] it was 1.3%; in the test on EC9706 [8], 24.7%. The Activity in test [10] came to 38%; in test [11], 44.4%; in [12] it was 12.5%; in the test with EC9706 [13], 6.3%; in [14], 60.9%. For the same molecule, the viability at 0.8 µM in the test with EC9706 [9] is 78.7%.
